# KCNQ1 pot – potentiators or activators of KCNQ1 channel, primary screen, cell-based, thallium flux, high-throughput. B-score at 10 µM. CHO-K1 KCNQ1, thallium flux FluxOR fluorescence; hits give high values. Potassium voltage-gated channel subfamily KQT member 1 (Homo sapiens), P51787. actives 0.35% (n = 310,000);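 active means fluorescence ratio B-score, a plate-corrected score, at least three library SD, with initial intensity B-score within 5 SD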
#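 Assay system: CHO-K1 cells stably expressing KCNQ1. Medium: assay buffer for compound exposure, DMSO matched across wells. Timing: 37 °C overnight plating, 90-min dark dye load, 20-min compound pretreatment. Signal: kinetic FluxOR fluorescence, 10 s baseline plus 110 s post-stimulus.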
# Kir21 block – inhibitors of mouse Kir2.1 inward-rectifier potassium channel. Inward rectifier potassium channel 2 (Mus musculus), P35561. HEK293-Kir2.1, FluxOR thallium flux fluorescence; hits give low values. B-score at 10 µM. actives 0.85% (n = 310,000). AID 1672, 2009;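 active means fluorescence ratio B-score at or below minus 3 SD of library scores, with starting-brightness B-score within 2 SD, cut at about -4.2 in these data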;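 further: channel flux triggered by added potassium and thallium sulfate stimulus; B-score of peak minus minimum fluorescence over baseline after thallium stimulus; more negative B-score means stronger Kir2.1 block with less thallium influx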
# Target sequence (P35561 whole entry, looked up): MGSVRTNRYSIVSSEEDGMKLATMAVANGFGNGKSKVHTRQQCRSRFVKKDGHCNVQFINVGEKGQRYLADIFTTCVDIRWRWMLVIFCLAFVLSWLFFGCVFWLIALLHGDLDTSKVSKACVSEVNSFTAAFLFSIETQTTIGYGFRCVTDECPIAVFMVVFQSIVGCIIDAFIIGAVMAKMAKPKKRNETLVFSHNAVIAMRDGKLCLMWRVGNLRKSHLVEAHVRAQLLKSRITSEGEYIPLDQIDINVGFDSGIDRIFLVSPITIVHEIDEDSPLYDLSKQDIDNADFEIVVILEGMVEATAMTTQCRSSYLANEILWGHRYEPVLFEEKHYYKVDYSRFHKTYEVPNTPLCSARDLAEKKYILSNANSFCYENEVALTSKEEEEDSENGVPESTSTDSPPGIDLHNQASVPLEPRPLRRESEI
# KCNQ1 block – inhibitors of human KCNQ1 channel, primary screen, cell-based, thallium flux, high-throughput; B-score at 10 µM; Potassium voltage-gated channel subfamily KQT member 1 (Homo sapiens), P51787; CHO-K1 KCNQ1, FluxOR thallium flux fluorescence; hits give high values; actives 1.3% (n = 310,000);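 active means compounds whose thallium flux B-score, printed positive for inhibition, exceeds three library SD while starting fluorescence stays within three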;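 further: channel opened by potassium depolarization with thallium stimulus after 20 min compound exposure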
# KCNK9 inh – KCNK9 potassium channel inhibitors, primary screen, HEK293 cells, thallium flux; B-score at 10 µM; actives 1.2% (n = 310,000); FluxOR thallium flux fluorescence; hits give low values; Potassium channel subfamily K member 9 (Homo sapiens), Q9NPC2;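 active means ratio B-score over 3 SD below the library mean, with starting fluorescence within 5 SD of its mean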;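 further: negative B-score means less thallium flux so channel inhibition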
# KCNK3 inh – human KCNK3 channel inhibitors, primary screen, CHO cells, FluxOR thallium flux, B-score; Potassium channel subfamily K member 3 (Homo sapiens), O14649; FluxOR fluorescence; hits give low values; B-score at 10 µM; actives 0.84% (n = 340,000); AID 602410, 2012;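 active means B-score under library mean minus 4 SD, starting fluorescence ratio at most library mean plus 5 SD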;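 further: more negative B-score means stronger inhibition of thallium flux through KCNK3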
# hERG rescue – hERG rescue from dofetilide block, primary screen, cell-based, CHO-hERG, FluxOR thallium flux, dofetilide IC70; dofetilide IC70 present; Voltage-gated inwardly rectifying potassium channel KCNH2 (Homo sapiens), Q12809; actives 0.51% (n = 310,000); activation (rescue from dofetilide block), less the hit threshold, % at 10 µM;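 active means activation above the mean of controls blocked by dofetilide plus 5 SD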;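 further: thallium influx through hERG after potassium depolarization seen as dye fluorescence rise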
# KCNK9 block conf – KCNK9 potassium channel inhibitors, confirmation, HEK293 cells, thallium flux, duplicate; shares compounds with KCNK9 inh; FluxOR thallium flux fluorescence; inhibition, % at 10 µM; actives 43% (n = 4,900); AID 492992, 2010;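 active means thallium signal inhibited by more than 5 SD of the compound-free buffer control wells, on both duplicate plates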
# Kir2-1 spec – mouse Kir2.1 channel inhibition, confirmation, selectivity assay for KCNK9 modulator project, cell-based, HEK293, thallium flux; shares compounds with KCNK9 inh; inhibition, % at 10 µM; AID 492993, 2010; actives 4% (n = 4,900); Kir2.1 cells, FluxOR thallium flux fluorescence;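 active means thallium signal drop more than 5 SD beyond the mean of the no-compound control wells, seen in both duplicate plates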;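 further: signal is fluorescence rise after thallium addition divided by baseline fluorescence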
# KCNK9 uninduced – thallium flux in non-induced HEK293 cells, confirmation, counter-screen for KCNK9 inhibitor project, cell-based, second counter screen, non-induced KCNK9-HEK293. shares compounds with KCNK9 inh. FluxOR thallium flux. inhibition, % at 10 µM. actives 40% (n = 4,900). AID 492997, 2010;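 active means thallium signal drop beyond 5 SD of the untreated control mean, on both duplicate plates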
# KCNK3 confirm – retest of human KCNK3 channel inhibitors, confirmation, CHO cells, FluxOR thallium flux, triplicate; shares compounds with KCNK3 inh; FluxOR fluorescence; 0% buffer, 100% carvedilol maximal block; ratio percent of control, % at 10 µM; actives 99% (n = 2,400);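 active means ratio percent of control, averaged over triplicates, above buffer control mean plus 5 SD, cut at about 64% in these data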;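 further: ratio is the fluorescence rise from min to max over baseline after thallium stimulus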
# KCNK3 noninduced – thallium flux inhibition in non-induced cells, primary screen, counter-screen for KCNK3 inhibitor project, cell-based, non-induced KCNK3 line, FluxOR thallium, triplicate; shares compounds with KCNK3 inh; non-induced KCNK3 parental cells; hits give low values; thallium flux ratio (lower = more inhibition) at 10 µM; actives 40% (n = 2,400);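 active means thallium flux ratio, averaged over three wells, more than 5 SD below the buffer control mean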;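 further: host cells are CHO cells without KCNK3 induction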
# A number is an active result; 0 = inactive; - = no result given. In the library only some 3.7% were active in any assay of this set; here they are far more common.
SMILES,KCNQ1 pot,Kir21 block,KCNQ1 block,KCNK9 inh,KCNK3 inh,hERG rescue,KCNK9 block conf,Kir2-1 spec,KCNK9 uninduced,KCNK3 confirm,KCNK3 noninduced
Cc1ccc(C)c(N2CCN(C3CCCC(C)C3)CC2)c1 (stereo not drawn),0,0,0,0,0,0,0,0,0,-,-
CC(C)CCN(C(=S)Nc1cccc(C(F)(F)F)c1)C(C)c1ccccn1 (stereo not drawn),0,0,0,-9.3,-14,0,64%,0,42%,130,0.13
Cc1ccc(NS(=O)(=O)c2cc(C(=O)NCCSC3CCCCC3)ccc2C)cc1,0,0,0,0,0,0,-,-,-,-,-
COc1cccc(-c2cc(C(F)(F)F)n3ncc(C(=O)O)c3n2)c1,0,0,0,0,0,0,-,-,-,-,-
C=C1[C@@H](O)[C@H](Cc2ccccc2)N(Cc2ccccc2Br)S1(=O)=O,-,-,-,-,0,-,-,-,-,-,-
COc1ccc(CN2C(=O)[C@H]3Cc4c([nH]c5ccccc45)C(C)(C)N3C2=O)cc1,0,0,0,0,0,0,0,0,0,-,-
Cc1noc(C)c1COc1ccccc1C(=O)NCCc1ccc(Cl)cc1,0,0,0,-20,-9.4,0,63%,0,35%,81,0
CCN(CC)C(=O)c1oc2ccc(S(=O)(=O)N3CC(C)CC(C)C3)cc2c1C (stereo not drawn),0,0,0,0,0,0,0,0,0,-,-
Cc1ccc2c(CN(C)Cc3ccccc3)cc(=O)oc2c1C,0,0,0,0,-9.3,0,0,0,0,92,0
CN(Cc1ccccc1)C(=S)NC(=O)c1ccc(-c2ccccc2)cc1,0,0,0,0,0,0,-,-,-,-,-
Cc1ccccc1NC(=O)C(c1ccccc1)C1CCCC1 (stereo not drawn),0,0,0,0,0,0,-,-,-,-,-
CN(C)c1ccc(/C=N/N2CCN(Cc3ccccc3Cl)CC2)cc1,0,0,0,0,0,0,-,-,-,-,-
O=C(COC(=O)CCN=C1NS(=O)(=O)c2ccccc21)NNC(=O)c1ccccc1,0,0,0,0,0,0,-,-,-,-,-
Cc1nn(Cc2ccc(C(=O)Nc3ccc(C(=O)OC(C)C)cc3)o2)c(C)c1Cl,0,0,0,-10,-9.5,0,56%,0,0,107,0
COc1ccccc1C(c1nnnn1C(C)(C)C)N1CCN(Cc2ccncc2)CC1 (stereo not drawn),0,0,0,-19,-9.2,0,76%,0,34%,116,0
C=CCC1(CC=C)CCCN1C(=O)c1cc(COc2cccc(OC)c2)on1,0,0,0,0,0,0,0,0,0,-,-
CCN(CC)C(=O)COc1ccc(-c2ccccc2)cc1,0,0,0,-9.8,-10,0,41%,0,0,84,0
COc1ccccc1C(=O)Nc1cccc(NC(=O)c2ccccc2C)c1,0,0,0,-9.1,-12,0,54%,0,30%,84,0
Fc1ccc(C2CC(c3cccs3)=NN2c2ccccc2)cc1 (stereo not drawn),0,0,0,-9.8,-8.9,0,58%,0,38%,104,0.15
CCOc1ccc(C2=C(C=Nc3c(C)n(C)n(-c4ccccc4)c3=O)C(c3ccc(F)cc3)c3ccccc3O2)cc1 (stereo not drawn),0,0,0,0,0,0,0,0,0,-,-
COc1ccccc1CNS(=O)(=O)c1cc(-c2cc(C)no2)ccc1C(C)C,0,0,6,-11,-9.5,0,60%,0,38%,119,0.14
O=C(CC(CC(=O)c1ccccc1)c1ccccc1)c1ccccc1,0,0,0,-12,-11,0,36%,0,34%,110,0
COc1ccc(NC(=O)CSc2nnc(Cc3cccs3)n2C)cc1,0,0,0,0,0,0,-,-,-,-,-
CCn1cc(Cl)c(C(=O)Nc2cccc(C(F)(F)F)c2)n1,0,0,0,-8.5,0,0,42%,0,34%,108,0
COc1ccc(NC(=O)Cn2c(-c3ccccc3)cn(-c3ccc(C)cc3)c2=O)cc1,0,0,0,0,0,0,-,-,-,-,-
SMILES,KCNQ1 pot,Kir21 block,KCNQ1 block,KCNK9 inh,KCNK3 inh,hERG rescue,KCNK9 block conf,Kir2-1 spec,KCNK9 uninduced,KCNK3 confirm,KCNK3 noninduced
CCCCC(=O)Nc1cccc(-c2csc(-c3ccccc3)n2)c1,0,0,9,-10,-10,0,50%,0,30%,125,0.15
c1ccc2c(c1)ncn2CCCOc1ccc2c(c1)CCC2,0,0,0,0,0,0,0,0,0,-,-
Cc1ccc2c(CN(C)Cc3ccc(Cl)cc3)cc(=O)oc2c1,0,0,0,-11,-16,0,38%,0,44%,94,0
CCCCOC(=O)CSC(=S)N(C)Cc1cccs1,0,0,0,0,0,0,0,0,0,-,-
NC(=S)N/N=C\c1c(OCc2ccccc2Cl)ccc2ccccc12,0,0,0,-10,-9.5,0,46%,0,0,101,0
CCN(CC)C(=O)Oc1cc2c(-c3cc4cccc(OC)c4o3)cc(=O)oc2cc1C,0,0,0,-21,-14,0,77%,0,0,101,0
COC(=O)c1ccc(CSc2nc3ccccc3c(=O)n2Cc2ccco2)o1,0,0,0,-12,-11,0,0,0,38%,118,0
Cc1ccc(C(=O)NCCSc2ccc(Cl)cc2)cc1S(=O)(=O)Nc1ccccc1,0,0,0,0,0,0,0,0,0,-,-
CCCn1cc(CN2CCCC(C(=O)c3cccc(OC(C)C)c3)C2)c(C)n1 (stereo not drawn),0,0,0,0,0,0,0,0,0,-,-
COC(=O)[C@H](Cc1ccccc1)NC(=O)Cn1cnc(C(=O)Nc2ccc(C)c(C)c2)n1,-,-,-,-,0,-,-,-,-,-,-
COc1ccc(NC(=O)c2oc3ccccc3c2NC(=O)c2ccc3c(c2)OCO3)cc1,0,0,0,-11,-9,0,58%,0,0,88,0

# Screening data deposited in PubChem BioAssay by Johns Hopkins Ion Channel Center.
